Sampled rows, rich in hits. Any-hit rate of the full collection: about 2.8%.
NPY-Y1 PAM-ag = potentiators or agonists of human neuropeptide Y receptor Y1 | activation, % at 3.6 µM | AID 1304 | 0.37% of 220,000 active | NPY-Y1 expressing cells, potentiator/agonist activation; in the data active = activation above about 33%, passing the limit was not always enough;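 also: cells stimulated with NPY at EC10 then isoproterenol at EC100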
NPY-Y2 antag = NPY-Y2 (human) receptor antagonism. P49146. NPY-Y2 expressing cells, antagonist mode. inhibition, % at 2.7 µM. 0.99% of 140,000 active. AID 793; in the data active = inhibition above about 17%
Target sequence (P49146 whole entry, looked up): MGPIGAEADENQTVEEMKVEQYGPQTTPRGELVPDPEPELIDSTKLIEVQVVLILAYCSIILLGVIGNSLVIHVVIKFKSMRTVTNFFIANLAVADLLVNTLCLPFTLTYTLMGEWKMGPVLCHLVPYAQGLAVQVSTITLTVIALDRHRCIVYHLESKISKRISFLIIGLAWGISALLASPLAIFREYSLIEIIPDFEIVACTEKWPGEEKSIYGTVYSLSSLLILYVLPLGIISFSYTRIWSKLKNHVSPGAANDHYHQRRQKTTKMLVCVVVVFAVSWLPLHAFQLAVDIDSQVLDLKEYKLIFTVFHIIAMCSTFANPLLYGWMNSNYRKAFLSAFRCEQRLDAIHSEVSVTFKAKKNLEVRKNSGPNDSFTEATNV
EP2 mod = modulators of human EP2 prostaglandin E2 receptor. EP2-expressing cells, cAMP HTRF FRET, PGE2 co-stimulation. 0.83% of 260,000 active. P43116. induction, % at 25 µM. AID 940;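 active = compounds whose cAMP rise, as percent of the full-agonist control response, exceeds 60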;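 also: rat C6 glioma line stably carrying human EP2 under a CMV promoter; the protocol text gives 20 µM as final concentration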
NPY Y1 blocker = NPY-Y1 (human) receptor antagonism; P25929; HEK293-CNG Y1 cells, membrane potential fluorescence; NPY at EC95, then isoproterenol; inhibition, % at 3.6 µM; 1% of 200,000 active; AID 1040;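 active = inhibition above the campaign mean inhibition of all tested compounds plus 3 SD, cut at about 20% in these data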
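Assay system: HEK293 cells with Y1 receptor plus CNG channel | Probe or stimulus: NPY (25 nM), isoproterenol (1 µM), Ro 20-1724 (25 µM) | Timing: Compound incubation 1 h at room temperature, readout 45 min post-stimulation | Measured by: Membrane-potential fluorescent dye readout | Benchmarks: High control isoproterenol alone, low control NPY with isoproterenol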
NPY2 pot ag = human NPY-Y2 potentiation or agonism, primary screen; activation, % at 3.6 µM; 0.45% of 220,000 active; AID 1359; cells expressing NPY-Y2, potentiator/agonist read-out; P49146; in the data active = activation above about 27%;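 also: cells stimulated with NPY near EC25 plus isoproterenol at EC100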
EP2 antag = EP2 receptor (human) inhibition; inhibition, % at 25 µM; AID 1422; 0.52% of 260,000 active; P43116; C6 glioma cells expressing human EP2, cAMP TR-FRET; cells stimulated with saturating PGE2;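 active = percent inhibition above 40 after rounding to a whole number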;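 also: rat C6 glioma host cells with rolipram phosphodiesterase inhibitor present; the protocol text gives 20 µM as final concentration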
Hits are given with their value; n = inactive; x = no result given.

SMILES | NPY-Y1 PAM-ag | NPY-Y2 antag | EP2 mod | NPY Y1 blocker | NPY2 pot ag | EP2 antag
OC(CNC1Cc2ccccc2C1)COc1ccc(F)cc1 (stereo not drawn) | 84.8 | x | n | x | 74.3 | n
CCOc1ccc(NC(=O)N2C3CCCC2CC(NC(C)=O)C3)cc1 (stereo not drawn) | x | x | n | x | x | n
CC[C@@H](Cn1ncc2ccccc2c1=O)NC(=O)Cc1n[nH]c(=O)c2ccccc12 | x | x | n | x | x | n
CCCCN(C(=O)c1cccc2c(=O)c(C)c(-c3ccccc3)oc12)c1ccccc1 | n | n | 64 | n | n | n
CCN1CCN(C(=O)c2ccc3c(c2)c(C)c(C)n3Cc2ccccc2)CC1 | n | x | n | n | n | n
CCc1nn(CC(=O)NCCc2cccc(OC)c2)c(=O)c2cc3occc3n12 | x | x | n | x | x | n
COc1ccc(N=N/C(=C\O)C(=O)c2ccco2)cc1 | n | x | n | n | n | n
COc1cccc(C(O)CN2CCCC(O)(c3ccccc3OC)C2)c1 (stereo not drawn) | x | x | n | x | x | n
N#CCSc1nc2c(sc(=S)n2Cc2ccco2)c(=O)n1-c1ccc(F)cc1 | n | 20.0 | n | 23.9 | n | n
Cc1sc2nc(CN(C3CCCC3)S(C)(=O)=O)[nH]c(=O)c2c1C | x | x | n | x | x | n
CC(C)(C)NC(=O)C12CCC(C)(c3nc4ccccc4nc31)C2(C)C (stereo not drawn) | n | n | 64.5 | n | n | n
C/C(=N\Nc1nc2ccccc2s1)c1ccc2c(c1)OCO2 | n | 31 | n | 35 | n | n
CC(C(=O)Nc1ccccc1-c1ccccc1)N1CCN(C(=O)c2ccccc2)CC1 (stereo not drawn) | n | x | n | x | n | n
COC(=O)c1ccc(NC(=S)NC(=O)c2cc(-c3ccccc3)nc3ccccc23)cc1 | n | 23 | n | 41 | n | x
CCOC(=O)c1cccc(NC(=O)CSc2nc3cc4c(cc3cc2C#N)OCCO4)c1 | x | x | n | x | x | n
COc1ccc(OC)c(S(=O)(=O)Nc2ccc(O)c3ccccc23)c1 | n | n | n | n | n | 42.1
CCCCC1C(=O)CC[C@H]2[C@@H]1CC(=O)[C@@H]2C/C=C\CCCC(=O)O (stereo partly drawn) | n | n | 80 | n | n | n
Cc1noc(C)c1C(=O)N1CCC2(CC1)NC(=O)c1cc(Br)ccc1N2 | x | x | n | x | x | n
COC(=O)CNC(c1ccccc1)c1cc(Br)ccc1NC(=O)CNC(=O)OCc1ccccc1 (stereo not drawn) | n | 29.4 | n | 25.0 | n | n
O=C(Nc1cccc([N+](=O)[O-])c1)c1ccc2nc(N3C(=O)CCC3=O)sc2c1 | n | n | n | n | n | 85
CCNc1nc(NCC)nc(SCCOC(=O)c2ccccc2)n1 | n | n | 63.3 | n | n | n
Nc1nc2c(c(=O)[nH]1)N[C@H](CCNc1ccc(C(=O)O)cc1)CN2 | x | x | n | x | x | 49
CCOC(=O)c1ccc(NC(=O)Cn2ncc(Cl)c(Cl)c2=O)cc1 | 59 | n | n | n | n | n
CC(C)Cn1c(SCC(=O)N2CCCCC2)nc2ccccc2c1=O | n | 23.8 | n | 22.0 | n | n
COc1ccccc1CC(C)NC(=O)c1ccc2c(c1)NC(=O)C(C)(C)O2 (stereo not drawn) | x | x | n | x | x | n
SMILES | NPY-Y1 PAM-ag | NPY-Y2 antag | EP2 mod | NPY Y1 blocker | NPY2 pot ag | EP2 antag
Cc1ccccc1Nc1c(-c2cccnc2)nc2ccc(Br)cn12 | 79.0 | x | n | n | 74.4 | n
CC(c1cccs1)N(Cc1ccco1)C(=S)Nc1ccccc1Cl (stereo not drawn) | n | x | n | n | n | n
NC(=O)CC(NC(=O)c1ccc(Br)cc1)c1ccc(NCc2ccc(F)c(F)c2)c([N+](=O)[O-])c1 (stereo not drawn) | x | x | n | x | x | 43
Cc1nc2ccc(NC(=O)c3ccc(Cl)c([N+](=O)[O-])c3)cc2s1 | n | n | n | n | n | n
O=C(NCCCn1ccnc1)c1cc([N+](=O)[O-])cc([N+](=O)[O-])c1 | 61 | n | n | n | 78 | n
COc1ccc(CNC(=O)CSc2nc3sc4c(c3c(=O)[nH]2)CCC(C)C4)cc1 (stereo not drawn) | x | x | n | x | x | n
COc1cc(/C=C/C(=O)Nc2ccc(S(=O)(=O)N3CCOCC3)cc2)cc(OC)c1OC | x | x | n | x | x | n
O=C(C1CCN(Cc2ccc(F)cc2)CC1)N(CCc1ccccc1)Cc1ccccc1 | n | 23.6 | n | 21.3 | n | n
CN(C)CCCN1c2ccccc2Sc2ccc(C(F)(F)F)cc21 | n | n | n | n | n | n
CCOC(=O)c1c(-c2ccccc2)oc2ccc(O)c(CN(C)C)c12 | n | 25 | n | 22 | n | n
CCC(C)(C)n1nnnc1C(C(C)C)N(Cc1cc2cc(C)ccc2[nH]c1=O)C1CCCCC1 (stereo not drawn) | x | x | n | x | x | n
Cc1ccc(-c2[nH]nc3c2C(c2ccoc2)C(C#N)=C(N)O3)cc1C (stereo not drawn) | n | 87 | n | 110 | n | n
Cc1nc2nc(SCC(=O)O)nn2c(C)c1Cc1c(F)cccc1Cl | n | x | n | n | n | n
COc1ccc(OC)c(NC(=O)Cn2nc(-c3ccc(C)o3)cc(N)c2=O)c1 | x | x | n | x | x | n
Cc1ccc2nc(N3CCOCC3)c(C#N)cc2c1 | x | x | n | x | x | n
O=C(NC1CCCCC1)C(c1cccs1)N(Cc1ccc2c(c1)OCO2)C(=O)Cc1cccs1 (stereo not drawn) | x | x | n | x | x | n
COc1cccc(N2C(=O)/C(=C\c3cccs3)NC2=S)c1 | 47.7 | x | n | n | 69.1 | n
COC(=O)c1[nH]c2ccc(C)cc2c1NS(=O)(=O)c1ccc(F)c(C)c1 | n | n | 63 | n | n | x
C#CCCN1CCN(Cc2c(C)n(CC(=O)N3CCCC3)c3ccccc23)CC1 | x | x | n | x | x | n
Cn1c(SCC(N)=O)nc2sc3c(c2c1=O)CCCC3 | x | x | n | x | x | n
Cc1cccnc1NS(=O)(=O)c1ccc(-c2ccccc2)cc1 | x | x | n | x | x | n
COc1ccc2c(c1)-c1c(sn(-c3ccc(OC)c(OC)c3)c1=S)C(C)(C)N2 | 52.9 | n | n | n | 38.1 | n
CCn1cc(C=C2C(=O)c3ccccc3C2=O)c2ccccc21 | n | n | n | n | n | 42
CC(=O)c1cccc(NC(=O)c2ccc(-c3ccccc3[N+](=O)[O-])o2)c1 | n | n | n | n | n | 47.0
O=C(NC(Cc1ccccc1)c1nc2ccccc2[nH]1)c1ccc(Cl)c([N+](=O)[O-])c1 (stereo not drawn) | 46.5 | n | n | n | 40.2 | n
SMILES | NPY-Y1 PAM-ag | NPY-Y2 antag | EP2 mod | NPY Y1 blocker | NPY2 pot ag | EP2 antag
O=C(COC(=O)C1CCN(C(=O)c2ccc(Cl)cc2)CC1)NC1CCS(=O)(=O)C1 (stereo not drawn) | n | x | n | n | n | n
COc1cc2c(cc1OC)C(c1ccncc1)N(Cc1cnc(C)nc1)CC2 (stereo not drawn) | x | x | n | x | x | n
CC1CCCCN1S(=O)(=O)c1ccc(C(=O)Nc2nnc(-c3ccccc3Cl)o2)cc1 (stereo not drawn) | 95 | n | n | n | 99 | x
Cc1nnc(SC(C)C(=O)Nc2ccc(Cl)cn2)n1Cc1ccccc1 (stereo not drawn) | n | n | n | n | n | n
COCCCN1C(=O)C(O)=C(C(=O)c2ccco2)C1c1ccc(C(C)C)cc1 (stereo not drawn) | x | x | n | x | x | n
Cc1ccc(-c2nc(C(Cl)Cl)c3ccccc3n2)cc1 | n | x | 61.5 | x | n | n
CCCCC[C@H](O)/C=C/[C@@H]1[C@@H](C/C=C\CCCC(=O)O)[C@H]2CO[C@@H]1C2 | n | n | 98 | n | n | n
c1ccc(C2=Nn3c(nnc3-c3ccncc3)SC2)cc1 | n | n | n | n | n | x
O=C(Nc1ccc2c(c1)Cc1ccccc1-2)c1ccncc1 | n | n | n | n | n | n
c1ccc(C[n+]2cccc3c4ccccc4ccc32)cc1 | n | n | n | n | 36 | n

Screens: PubChem BioAssay, several laboratories
